Compound activity deposited in PubChem by Broad Institute.
Hits are enriched below; roughly 5.8% of the tested compounds scored in any of these assays.
GASC1 inh: KDM4C (human) demethylase inhibition | AID 720574 | GST-KDM4C 2-372, H3K9me3 peptide, LANCE TR-FRET | hit rate 0.15% among 96,000 | inhibition, % at 12.5 µM | Q9H3R0;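 active means mean replicate inhibition above about 25%, with at least 55% of replicates also reaching it, limit read from the data, passing the limit was not always enough; inconclusive means only one of those two conditions met; inactive means neither condition met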
Target sequence (Q9H3R0 2-372 limits assumed): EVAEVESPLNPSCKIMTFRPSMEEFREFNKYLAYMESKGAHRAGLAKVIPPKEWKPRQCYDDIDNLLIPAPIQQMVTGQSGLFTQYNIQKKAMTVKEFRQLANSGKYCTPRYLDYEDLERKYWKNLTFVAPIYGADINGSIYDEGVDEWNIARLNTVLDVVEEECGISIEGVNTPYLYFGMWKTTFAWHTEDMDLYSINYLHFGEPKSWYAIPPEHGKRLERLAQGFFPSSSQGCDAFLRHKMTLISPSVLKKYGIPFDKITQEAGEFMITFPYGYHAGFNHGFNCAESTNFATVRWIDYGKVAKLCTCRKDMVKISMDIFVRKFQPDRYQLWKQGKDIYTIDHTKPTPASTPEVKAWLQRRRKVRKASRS
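System: N-terminal GST-fused human GASC-1 (KDM4C) fragment, residues 2-372 / Amount: 10 nM GST-KDM4C in enzyme reaction / Also added: H3K9me3 peptide with Fe(II)/2OG / Times: 30 min demethylation and 1 h detection at room temperature / Signal: LANCE TR-FRET / Read-out basis: Fall in 671/618 emission ratio as inhibition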
T cruzi growth: inhibitors of T. cruzi proliferation. hit rate 5.9% among 77,000. T. cruzi beta-gal in NIH3T3, GalScreen luminescence, 90 h. AID 624255. inhibition, % at 8.34 µM;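 active means mean inhibition above about 93%, with at least 55% of replicates each passing it, limit read from the data, passing the limit was not always enough; inconclusive means only one of those two conditions holds; inactive means neither condition holds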
IDH1 R132H inh: blocks human IDH1 R132H reductase activity | diaphorase/resazurin fluorescence, 60 min | AID 624101 | inhibition, % at 10 µM | hit rate 0.18% among 70,000 | O75874; in the data active means inhibition above about 34%; inconclusive means no clear call, values can overlap the other calls; inactive means below about 11%;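 further: 0% = DMSO and 100% = no enzyme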
Pf Dd2 inh: P. falciparum Dd2 growth inhibition; SYBR Green, 72 h; stronger effect = lower value; activity change, % at 10 µM; hit rate 2.3% among 94,000; in the data active means activity change below about -80%; inconclusive means no clear call, values can overlap the other calls
* hit, by the source's call; ! = not active in a repeat.

Results for COc1ccccc1C#Cc1cnc2c(c1)C(=O)N([C@@H](C)CO)C[C@H](C)[C@H](CN(C)C(=O)CC1CC1)O2 ?
GASC1 inh: -1; T cruzi growth: 33; IDH1 R132H inh: 0; Pf Dd2 inh: -46

Results for Cc1ccc(-c2ccc([C@H]3[C@@H](CO)N4C(=O)CN(C(=O)Nc5cccc(F)c5)C[C@H]34)cc2)cc1 ?
GASC1 inh: -2; Pf Dd2 inh: -84*

Results for CC(C)CC#Cc1ccc2c(c1)O[C@@H](CN(C)Cc1cccnc1)[C@H](C)CN([C@H](C)CO)S2(=O)=O ?
GASC1 inh: -1; T cruzi growth: 87; IDH1 R132H inh: 19

Results for C[C@@H]1CN([C@H](C)CO)C(=O)c2cccc(NC(=O)C3CCCCC3)c2O[C@@H]1CN(C)Cc1ccc(C(=O)Nc2ccccc2N)cc1 ?
GASC1 inh: -2; T cruzi growth: 70; IDH1 R132H inh: -1; Pf Dd2 inh: -84*

What do the screens show for `COc1ccc2c3c(n(C)c2c1)[C@@H](CO)N(Cc1ccccc1F)CC31CCN(CC2CC2)CC1`?
GASC1 inh: 1; Pf Dd2 inh: -88*

Results for C/C=C/c1ccc2c(c1)O[C@@H](CN(C)CCC)[C@@H](C)CN([C@@H](C)CO)S2(=O)=O ?
GASC1 inh: 0; T cruzi growth: 39; IDH1 R132H inh: -3; Pf Dd2 inh: -22

What do the screens show for `COc1ccc(S(=O)(=O)N(C)C[C@H]2Oc3c(NC(=O)Nc4ccccc4)cccc3C(=O)N([C@@H](C)CO)C[C@H]2C)cc1`?
GASC1 inh: 2; T cruzi growth: 47; IDH1 R132H inh: 1; Pf Dd2 inh: -90*

How did COc1c2c(c(O)c3c(=O)c4c(OC)c(O)ccc4oc13)C1CCCC(C)(O2)O1 (stereo unspecified) do in these assays?
IDH1 R132H inh: 1

Results for COc1ccc2c3c(n(C)c2c1)[C@@H](CO)N(Cc1cc(F)ccc1F)CC31CCN(C(=O)C2CC2)CC1 ?
GASC1 inh: -2; Pf Dd2 inh: -81*

What do the screens show for `CO[C@H]1CN(C)C(=O)c2ccc(NC(=O)Nc3cc(Cl)cc(Cl)c3)cc2OC[C@H](C)NC[C@H]1C`?
T cruzi growth: -7; IDH1 R132H inh: 0; Pf Dd2 inh: -89*

How did COc1ccccc1N1CCN(C(=O)CN(c2cc(Cl)ccc2OC)S(C)(=O)=O)CC1 do in these assays?
IDH1 R132H inh: 0

Results for OC[C@@H]1[C@@H](c2ccccc2)C2(CN(Cc3ccc4c(c3)OCO4)C2)N1Cc1ccccc1 ?
GASC1 inh: 13; Pf Dd2 inh: -93*

How did O=C(NCC[C@@H]1CC[C@H](NS(=O)(=O)c2cccc(F)c2)[C@H](CO)O1)C1CCCC1 do in these assays?
GASC1 inh: 36*; IDH1 R132H inh: 48*; Pf Dd2 inh: -17

Results for N#C[C@H]1[C@@H](c2ccc(-c3cccc(F)c3)cc2)[C@@H](CO)N1c1nc(-c2ccccc2)cs1 ?
GASC1 inh: 2; T cruzi growth: 94; Pf Dd2 inh: 25

What do the screens show for `COc1ccc(NC(=O)Nc2ccc3c(c2)C(=O)N([C@H](C)CO)C[C@@H](C)[C@@H](CN(C)CC2CCCCC2)OCCCC[C@@H](C)O3)cc1`?
GASC1 inh: 1; T cruzi growth: 92; IDH1 R132H inh: 2; Pf Dd2 inh: -81*

What do the screens show for `C[C@H]1CN([C@@H](C)CO)S(=O)(=O)c2ccc(C#Cc3ccccc3F)cc2O[C@@H]1CN(C)C(=O)Cc1cccnc1`?
GASC1 inh: -3; T cruzi growth: 81; IDH1 R132H inh: 0; Pf Dd2 inh: -59

How did C[C@@H]1CCCCO[C@H](CN(C)C(=O)Nc2ccc(F)cc2)[C@H](C)CN([C@H](C)CO)C(=O)c2cc(NS(=O)(=O)c3ccccc3)ccc2O1 do in these assays?
GASC1 inh: 0; T cruzi growth: 60; IDH1 R132H inh: 1; Pf Dd2 inh: -91*

Results for COCC#Cc1ccc([C@H]2[C@@H](CO)N3CCCCN(C(=O)NC4CCCC4)C[C@H]23)cc1 ?
GASC1 inh: 1; T cruzi growth: 76; Pf Dd2 inh: -4

What do the screens show for `O=C(CSc1nc(O)cc(=O)n1-c1ccccc1)Nc1ccccc1Cl`?
IDH1 R132H inh: 0

Results for COc1c(C)cc(Br)cc1C(=O)NC(=S)Nc1sc2c(c1C(N)=O)CCCCC2 ?
IDH1 R132H inh: 0

Results for C[C@@H]1CN([C@@H](C)CO)C(=O)c2cc(C#Cc3ccccc3)cnc2O[C@H]1CN(C)S(=O)(=O)c1ccccc1F ?
T cruzi growth: 90; IDH1 R132H inh: 0; Pf Dd2 inh: -66

Results for COc1ccc(C#Cc2ccc([C@H]3[C@@H](CO)N4CCCCN(C(=O)Nc5ccccc5F)C[C@H]34)cc2)cc1 ?
GASC1 inh: 14; T cruzi growth: 84; Pf Dd2 inh: -77

What do the screens show for `C[C@@H]1CN([C@@H](C)CO)S(=O)(=O)c2ccc(C#CC3CCCC3)cc2O[C@H]1CN(C)C(=O)Cc1ccccc1`?
GASC1 inh: -1; IDH1 R132H inh: 0; Pf Dd2 inh: inconclusive

Results for COc1ccc(C#Cc2cnc3c(c2)C(=O)N([C@H](C)CO)C[C@H](C)[C@H](CN(C)S(=O)(=O)c2ccc(C)cc2)O3)cc1OC ?
GASC1 inh: -1; T cruzi growth: 92; IDH1 R132H inh: 1; Pf Dd2 inh: -85*

Results for Cc1cc(C(F)F)n2nc(C(=O)Nc3c(C)nn(Cc4ccc(Cl)cc4)c3C)nc2n1 ?
IDH1 R132H inh: -1

What do the screens show for `C[C@H]1CN([C@@H](C)CO)S(=O)(=O)c2ccc(C#CC3CC3)cc2O[C@H]1CN(C)Cc1ccccc1`?
GASC1 inh: 0; T cruzi growth: 58; IDH1 R132H inh: 0; Pf Dd2 inh: -25

How did COc1ccc(S(=O)(=O)N(C)C[C@H]2OCCCC[C@H](C)Oc3ccc(NS(=O)(=O)c4cccs4)cc3C(=O)N([C@H](C)CO)C[C@H]2C)cc1 do in these assays?
GASC1 inh: 0; T cruzi growth: -37; Pf Dd2 inh: -81*

What do the screens show for `CO[C@@H]1CN(C)C(=O)c2ccc(NC(=O)C3CC3)cc2OC[C@@H](C)N(Cc2cc(F)ccc2F)C[C@H]1C`?
GASC1 inh: 1; T cruzi growth: 50; IDH1 R132H inh: 0; Pf Dd2 inh: -87*

What do the screens show for `CCS(=O)(=O)N1CCC2(CC1)CN(C(=O)Nc1cccc(F)c1)[C@H](CO)c1c2c2ccc(OC)cc2n1C`?
GASC1 inh: -1; Pf Dd2 inh: -88*

Results for C/C=C/c1ccc(C2[C@H]3CNC[C@@H]2N3Cc2cc(F)ccc2F)cc1 (stereo partly specified) ?
GASC1 inh: 3; Pf Dd2 inh: -84*!

How did C[C@H]1CN([C@@H](C)CO)C(=O)Cc2cc(NC(=O)CCCCCC(=O)Nc3ccccc3N)ccc2O[C@H]1CN(C)S(=O)(=O)c1ccc(Cl)cc1 do in these assays?
GASC1 inh: 0; T cruzi growth: 59; Pf Dd2 inh: -94*

How did C[C@H](CO)N1C[C@H](C)[C@@H](CN(C)S(C)(=O)=O)Oc2ncc(C#Cc3ccccc3F)cc2C1=O do in these assays?
GASC1 inh: -4; T cruzi growth: -8; IDH1 R132H inh: -2; Pf Dd2 inh: 7

What do the screens show for `C[C@@H]1CN([C@@H](C)CO)C(=O)c2cccc(NS(=O)(=O)c3ccc(Cl)cc3)c2O[C@@H]1CN(C)Cc1ccc(Oc2ccccc2)cc1`?
GASC1 inh: -2; T cruzi growth: 96; IDH1 R132H inh: 2; Pf Dd2 inh: -67
